Sampled rows, rich in hits. Any-hit rate of the full collection: about 2%.
RBBP9 inhibitor = blocks human serine hydrolase RBBP9. O75884. recombinant RBBP9, FP-Rh probe fluorescence polarization. inhibition, % at 7.94 µM. hit rate 0.2% among 220,000. AID 1515;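 active = inhibition above the campaign mean of all tested compounds plus 3 SD, cut at about 14% in these data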;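 also: plate controls were DMSO wells with RBBP9 for no effect and wells lacking RBBP9 protein for full effect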
Target sequence (O75884 whole entry, looked up): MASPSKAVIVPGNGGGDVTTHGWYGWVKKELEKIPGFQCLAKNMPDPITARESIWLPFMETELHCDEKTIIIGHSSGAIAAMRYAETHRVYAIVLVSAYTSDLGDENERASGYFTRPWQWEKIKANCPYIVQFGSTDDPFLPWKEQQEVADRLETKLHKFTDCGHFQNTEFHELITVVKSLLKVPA
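Test system – recombinant human RBBP9 · Input – RBBP9 2.5 µM in dispensing solution, pre-mixing · Medium – Tris buffer pH 8.0, NaCl, Pluronic · Schedule – preincubation 30 min plus labeling 45 min at 25 °C · Measured by – fluorescence polarization · Measure – % inhibition · Controls – DMSO and no-protein wells · Replicates – one well per compound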
TNF death inh = TNF-alpha cell death inhibition in Jurkat FADD-/- cells; Jurkat FADD-/- TNF necroptosis rescue, ATP luminescence, 24 h; 0 = TNF only, 100 = no-TNF cells; activation (protection from cell death), % at 10 µM; hit rate 0.068% among 220,000; AID 463075;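 active = activation, meaning protection from cell death, of at least 50% relative to plate controls; inactive = activation below 50%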;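 also: necroptosis triggered by 40 ng/mL TNF-alpha added together with compound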
PfM18AAP inh = PfM18AAP enzyme inhibition; hit rate 1.2% among 290,000; recombinant PfM18AAP, H-Glu-NHMec fluorogenic cleavage; inhibition, % at 7.35 µM; AID 1822;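 active = inhibition above the campaign mean inhibition over all tested compounds plus 3 SD, cut at about 28% in these data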;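 also: 0% = plate median of test compound wells and 100% = 2 mM ZnCl2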
TbHK1 inh = T. brucei hexokinase 1 inhibition; recombinant TbHK1, G6PDH-coupled NADH A340; inhibition, % at 10 µM; hit rate 0.11% among 220,000; AID 1430;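 active = inhibition of 50% or more in the single-dose primary screen; inactive = inhibition below 50%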
Hep lipid drop = hepatic lipid droplet formation modulation; AML12 mouse hepatocytes, oleate lipid droplets, BODIPY imaging; inhibition, % at 6.5 µM; hit rate 0.4% among 240,000; AID 1656;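 active = lipid droplet intensity inhibited by at least 50%, with more than 500 cells counted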
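Material – mouse AML12 hepatocyte cell line, fixed after treatment · Compound dosing – one dose, 6.5 µM compound · Times – compound with oleate, overnight · Measured by – Image-based BODIPY and DAPI two-channel analysis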
L929 necroptosis = blocks zVAD induced death of L929 cells; L929 zVAD necroptosis rescue, ATP luminescence, 24 h; with zVAD 60 µM; viability rescue, % at 10 µM; hit rate 0.38% among 220,000; AID 1377;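 active = activation, scaled between plate controls, above about 75%, limit read from the data; inactive = activation under that limit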;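 also: 0% = zVAD with DMSO and 100% = DMSO alone without zVAD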
Lipid drop inh = confirmation of inhibitors of hepatic lipid droplet formation. shares compounds with Hep lipid drop. AID 463183. hit rate 65% among 870. inhibition, % at 5.2 µM. AML12 mouse hepatocytes, BODIPY lipid droplet imaging; droplets induced with 100 µM oleic acid;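 active = inhibition of lipid droplet metric at least 50%, with more than 300 cells in each of four replicates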;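 also: plate controls were DMSO with oleic acid for no effect and 5 µM Triacsin-C for full effect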
AML12 tox img = counter-screen for cytotoxicity in AML12 mouse hepatocytes. z-score at 5 µM. AID 463200. shares compounds with Hep lipid drop. hit rate 3% among 870. DAPI nuclear morphology cytotoxicity imaging; active compounds read high; cells fed 100 µM oleate overnight; in the data active = z-score above about 6.3;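 also: compound exposure lasted overnight at 37 °C before fixation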
AML12 tox ATP = AML12 hepatocyte cytotoxicity, confirmed; shares compounds with Hep lipid drop; AML12 mouse hepatocyte viability, ATP luminescence; cells loaded with 100 µM oleic acid; cytotoxicity, % at 50 µM; 530 tested, under 10 active; AID 463219;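 active = cytotoxicity above 50% in each of four replicates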;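 also: compound exposure lasted overnight at 37 °C before the ATP read; 0% = DMSO-treated cells and 100% = wells with no cells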
Numbers without * were called inactive; . = not tested or not shown.

SMILES	RBBP9 inhibitor	TNF death inh	PfM18AAP inh	TbHK1 inh	Hep lipid drop	L929 necroptosis	Lipid drop inh	AML12 tox img	AML12 tox ATP
CCN(CC)c1nc(-c2ccc(C(=O)NN)cc2)nc(-c2ccc(C(=O)NN)cc2)n1	.	.	4	.	.	.	.	.	.
COc1ccc2c(c1)O/C(=C\c1ccco1)C2=O	3	1	4	-29	2	0	.	.	.
CCCCc1cc(=O)oc2cc(O)ccc12	-11	-2	0	-13	-11	1	.	.	.
COc1cccc(CNC(=O)CCNC(=O)C2CCN(S(=O)(=O)c3ccccc3)CC2)c1	.	.	1	.	60*	.	81*	-0.74	13
COc1cccc(/C=N/n2c(N)c(S(=O)(=O)c3cccs3)c3nc4ccccc4nc32)c1OC	-1	-10	1	-16	.	0	.	.	.
COc1ccc(CCn2ccc(O)c(Cc3ccc(Cl)cc3)c2=O)cc1OC	-12	4	-6	9	61*	1	106*	0.55	4
CC(c1ccncn1)N(C)C(=O)c1ccc2oc(Cc3ccccc3)nc2c1 (stereo unspecified)	.	.	2	.	-1	.	.	.	.
COc1ccc(-c2nn3c(C4CCCCC4)nnc3s2)cc1OC	-1	-3	21	-2	.	1	.	.	.
COc1ccccc1NC1=C(N2CCCCC2)C(=O)c2ccccc2C1=O	-2	-11	-6	-5	69*	15	40	-0.26	.
Cc1onc(-c2ccccc2)c1CNS(=O)(=O)c1ccccc1[N+](=O)[O-]	-7	3	-16	-2	-13	-1	.	.	.
Cc1ccc(Cn2nc(C)c(NC(=O)C3(C)CC3(Br)Br)c2C)cc1 (stereo unspecified)	-9	1	-18	4	64*	0	68*	0.89	16
COc1ccc(C(=O)NCCCn2cccn2)cc1OC1CCN(C(C)=O)CC1	.	.	-5	.	-12	.	.	.	.
O=C(Cn1c(=O)oc2ccccc21)N1CCOCC1	-5	0	-4	-3	0	1	.	.	.
Cc1ccc(N=Nc2ccc3ccccc3c2O)cc1	.	.	-3	.	82*	.	53	0.11	.
CCOc1ccccc1NC(=O)CC1Nc2cc(C)c(C)cc2NC1=O (stereo unspecified)	-3	-1	10	-20	59*	1	67*	1.3	.
O=S(=O)(Nc1ccc2ccccc2n1)c1ccccc1	.	.	-3	.	20	.	.	.	.
COc1ccc(CCNC(=O)c2cc(-c3ccccc3)c(N3CCOCC3)s2)c(OC)c1OC	.	.	0	.	96*	.	107*	0.029	-6
CC(=O)N1C(=O)/C(=C2\SC(=S)N(NS(=O)(=O)c3ccc(C)cc3)C2=O)c2ccccc21	2	1	19	5	-2	24	.	.	.
O=[N+]([O-])c1cc(Cl)ccc1N1CCN(c2cccc(C(F)(F)F)c2)CC1	-8	2	-2	0	64*	1	94*	0.54	0
Cc1cc(C=O)c(O)cc1O	.	.	-1	.	51*	.	27	-0.29	.
CS(=O)(=O)Nc1ccc(C(=O)Nc2ccccc2C(=O)NCc2ccco2)cc1	.	.	4	.	57*	.	-3	-0.51	.
CCOC(=O)/C(C#N)=C1/CCCCCN1C	1	-3	-8	1	.	0	.	.	.
Cc1cc(NC(=O)c2ccc([N+](=O)[O-])cc2)n(CCC#N)n1	.	.	1	.	-15	.	.	.	.
COc1cccc(CNC(=O)C2CCCN(S(=O)(=O)c3c(C)noc3/C=C/N(C)C)C2)c1 (stereo unspecified)	.	.	5	.	74*	.	80*	-0.47	13
CCOc1ccc(CN(C)C(=O)CNC(=O)Cc2cccc3ccccc23)cc1	.	.	2	.	77*	.	101*	-0.97	11
SMILES	RBBP9 inhibitor	TNF death inh	PfM18AAP inh	TbHK1 inh	Hep lipid drop	L929 necroptosis	Lipid drop inh	AML12 tox img	AML12 tox ATP
COc1cc2ncnc(NCc3cccs3)c2cc1OC	-2	3	-1	-2	52*	12	62*	15*	.
COc1ccc(CCNC(=O)c2cc3c(F)cccc3s2)cc1OC	.	.	-9	.	77*	.	74*	-0.2	3
CCCOc1ccc(NC(=O)CC2Nc3ccccc3NC2=O)cc1 (stereo unspecified)	1	0	5	0	-1	2	.	.	.
CC1CCCN(C2=C(NS(=O)(=O)c3ccc(Br)cc3)C(=O)c3ccccc3C2=O)C1 (stereo unspecified)	.	.	15	.	50*	.	112*	-1.2	23
CCN(CC)S(=O)(=O)c1cc(NC(=O)C(C)OC(=O)c2[nH]c(C)c(C(C)=O)c2C)ccc1C (stereo unspecified)	-6	4	4	23	128*	5	51	-0.37	.
CC(C)[C@H](NC(N)=O)C(=O)Nc1ccc(F)c(Cl)c1	6	0	9	-2	2	-1	.	.	.
N#CC(C(N)=O)=C1CCCCC1	-3	2	-5	-9	-3	0	.	.	.
CC(C)Oc1ccccc1/C=N/Nc1ccccc1[N+](=O)[O-]	-4	1	1	-12	95*	1	115*	0.61	.
COc1ccc(Br)cc1CNC(=O)CCCc1cn(C)c2ccccc12	-4	1	-4	-2	70*	.	94*	-0.28	.
O=C(CN(CC1CCCO1)S(=O)(=O)c1ccc(S(=O)(=O)NC2CC2)cc1)Nc1ccccc1 (stereo unspecified)	-3	2	-6	4	95*	0	107*	-0.073	18
CCCCOc1ccccc1C(=O)N(Cc1ccco1)C1CCS(=O)(=O)C1 (stereo unspecified)	.	.	-1	.	51*	.	53	-0.47	10
C=CCN1C(=O)/C(=C\C=C2\N(C)c3ccccc3C2(C)C)SC1=S	-10	-5	-11	-1	91*	.	107*	-0.34	10
CC1(C)C2C/C(=N\O)C(C)(/[N+]([O-])=C/c3cccc([N+](=O)[O-])c3)CC21 (stereo unspecified)	3	-5	1	-5	-1	-1	.	.	.
CCOc1cc(C)c(S(=O)(=O)Nc2ccc(Cl)cn2)cc1C	-2	0	-2	5	5	0	.	.	.
Cn1c(SCc2ccccc2)nnc1-c1ccncc1	-7	-1	6	4	.	1	.	.	.

Screening data deposited in PubChem by several laboratories.
